Where “and” joins values, the source holds several entries; their conditions need not be identical. Equal entries are not always repeated.
Tests used:
[1] = DPPH free radical scavenging assay
Procedure, shortened: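 Test compound (20–300 µg/mL) mixed with an equal volume of DPPH solution, shaken vigorously, then kept 30 min in the dark at room temperature. Absorbance read at 517 nm. % scavenging = (OD control − OD sample)/OD control × 100, and IC50 derived from this. Ascorbic acid (10–150 µg/mL) served as positive control.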

[2] = target: T1, porcine pancreatic α-amylase (Sus scrofa, UniProt P00690); assay: biochemical; conditions: α-Amylase inhibition method IC50 value
T1 sequence (P00690 16-511): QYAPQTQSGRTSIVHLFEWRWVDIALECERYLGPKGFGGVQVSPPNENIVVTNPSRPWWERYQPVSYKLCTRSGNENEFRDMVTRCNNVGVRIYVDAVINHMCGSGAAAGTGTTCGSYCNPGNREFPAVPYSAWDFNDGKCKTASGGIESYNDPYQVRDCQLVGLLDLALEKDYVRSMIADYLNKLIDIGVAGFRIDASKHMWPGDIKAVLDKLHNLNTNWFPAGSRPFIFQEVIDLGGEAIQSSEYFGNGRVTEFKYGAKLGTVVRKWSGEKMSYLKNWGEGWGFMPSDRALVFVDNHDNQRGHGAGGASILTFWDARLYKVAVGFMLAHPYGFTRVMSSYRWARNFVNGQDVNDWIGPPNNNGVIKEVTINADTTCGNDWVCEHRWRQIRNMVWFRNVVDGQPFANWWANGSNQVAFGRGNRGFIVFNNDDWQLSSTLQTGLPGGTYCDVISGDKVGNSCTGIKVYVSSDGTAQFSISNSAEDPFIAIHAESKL

rat α-glucosidase = assay: α-glucosidase inhibition method; type: biochemical
Procedure, shortened: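 Enzyme was the supernatant of rat intestinal acetone powder in saline, sonicated at 4 °C and spun at 1008 ×g (4 °C, 30 min). Test compound (20–300 µg/mL) and enzyme pre-incubated 5 min at 37 °C in 50 mM phosphate pH 6.8. 3 mM PNPG added, then 30 min at 37 °C and A405 read.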

[3] = ABTS radical scavenging assay
Procedure, shortened: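 ABTS radical cation formed by mixing 7 mM ABTS with 2.4 mM ammonium persulfate (1:1) and leaving 18–24 h in the dark at room temperature. Test compound (20–300 µg/mL) added to the ABTS solution and absorbance read at 734 nm. % inhibition = (OD control − OD sample)/OD control × 100, and IC50 taken from this. Ascorbic acid (10–150 µg/mL) served as positive control.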

SMILES | DPPH Assay IC50 value [1] | IC50 [2] | α-Glucosidase inhibition method IC50 value (rat α-glucosidase) | ABTS Assay IC50 value [3]
Cc1noc(NS(=O)(=O)c2ccc(N=NN(C)O)cc2)c1C [SF-1, 3ـhydroxyـ3ـmethylـ1ـ(4ـ(Nـ(3,4ـdimethylisoxazolـ5ـyl)sulfamoyl)phenyl)triazene] | 556.65 µg/mL | 531 µM | 270 µg/mL | 
CCN(O)N=Nc1ccc(S(=O)(=O)Nc2onc(C)c2C)cc1 [SF-2, 3ـhydroxyـ3ـethylـ1ـ(4ـ(Nـ(3,4ـdimethylisoxazolـ5ـyl)sulfamoyl)phenyl)triazene] | 614.17 µg/mL | 625 µM | 248.64 µg/mL | 229.83 µg/mL
CCCN(O)N=Nc1ccc(S(=O)(=O)Nc2onc(C)c2C)cc1 [SF-3, 3ـhydroxyـ3ـpropylـ1ـ(4ـ(Nـ(3,4ـdimethylisoxazolـ5ـyl)sulfamoyl)phenyl)triazene] | 490.82 µg/mL | 419 µM | 235.55 µg/mL | 218.94 µg/mL
Cc1noc(NS(=O)(=O)c2ccc(N=NN(O)c3ccccc3)cc2)c1C [SF-4, 3ـhydroxyـ3ـphenylـ1ـ(4ـ(Nـ(3,4ـdimethylisoxazolـ5ـyl)sulfamoyl)phenyl)triazene] | 578.76 µg/mL | 452 µM | 233 µg/mL | 
Cc1cccc(N(O)N=Nc2ccc(S(=O)(=O)Nc3onc(C)c3C)cc2)c1 [SF-5, 3ـhydroxyـ3ـ(3ـmethylphenyl)ـ1ـ(4ـ(Nـ(3,4ـdimethylisoxazolـ5ـyl)sulfamoyl)phenyl)triazene] | 423 µg/mL and 423.91 µg/mL | 546 µM and 548 µM | 292 µg/mL | 164.34 µg/mL
Cc1ccc(N(O)N=Nc2ccc(S(=O)(=O)Nc3onc(C)c3C)cc2)cc1 [SF-6, 3ـhydroxyـ3ـ(4ـmethylphenyl)ـ1ـ(4ـ(Nـ(3,4ـdimethylisoxazolـ5ـyl)sulfamoyl)phenyl)triazene] | 587.28 µg/mL | 612 µM | 329 µg/mL | 70 µg/mL and 70.62 µg/mL
Cc1cc(NS(=O)(=O)c2ccc(N=NN(C)O)cc2)no1 [SM-1, 3ـhydroxyـ3ـmethylـ1ـ(4ـ(Nـ(5ـmethylisoxazolـ3ـyl)sulfamoyl)phenyl)triazene] | 426 µg/mL and 426.75 µg/mL | 698 µM |  | 252.96 µg/mL
CCN(O)N=Nc1ccc(S(=O)(=O)Nc2cc(C)on2)cc1 [SM-2, 3ـhydroxyـ3ـethylـ1ـ(4ـ(Nـ(5ـmethylisoxazolـ3ـyl)sulfamoyl)phenyl)triazene] |  | 376 µM | 201.99 µg/mL | 401.72 µg/mL
CCCN(O)N=Nc1ccc(S(=O)(=O)Nc2cc(C)on2)cc1 [SM-3, 3ـhydroxyـ3ـpropylـ1ـ(4ـ(Nـ(5ـmethylisoxazolـ3ـyl)sulfamoyl)phenyl)triazene] | 624 µg/mL | 624 µM | 222.91 µg/mL | 282.32 µg/mL
Cc1cc(NS(=O)(=O)c2ccc(N=NN(O)c3ccccc3)cc2)no1 [SM-4, 3ـhydroxyـ3ـphenylـ1ـ(4ـ(Nـ(5ـmethylisoxazolـ3ـyl)sulfamoyl)phenyl)triazene] | 583.31 µg/mL | 469 µM | 249 µg/mL | 104.13 µg/mL
Cc1cccc(N(O)N=Nc2ccc(S(=O)(=O)Nc3cc(C)on3)cc2)c1 [SM-5, 3ـhydroxyـ3ـ(3ـmethylphenyl)ـ1ـ(4ـ(Nـ(5ـmethylisoxazolـ3ـyl)sulfamoyl)phenyl)triazene] | 660 µg/mL and 660.39 µg/mL | 519 µM | 314.43 µg/mL | 81.50 µg/mL
Cc1ccc(N(O)N=Nc2ccc(S(=O)(=O)Nc3cc(C)on3)cc2)cc1 [SM-6, 3ـhydroxyـ3ـ(4ـmethylphenyl)ـ1ـ(4ـ(Nـ(5ـmethylisoxazolـ3ـyl)sulfamoyl)phenyl)triazene] | 550.32 µg/mL | 425 µM | 262.74 µg/mL | 250.26 µg/mL
CN(O)N=Nc1ccc(S(=O)(=O)Nc2nccs2)cc1 [ST-1, 3ـhydroxyـ3ـmethylـ1ـ(4ـ(Nـ(thiazolـ2ـyl)sulfamoyl)phenyl)triazene] | 488 µg/mL and 488.06 µg/mL | 559 µM | 238 µg/mL | 
CCN(O)N=Nc1ccc(S(=O)(=O)Nc2nccs2)cc1 [ST-2, 3ـhydroxyـ3ـethylـ1ـ(4ـ(Nـ(thiazolـ2ـyl)sulfamoyl)phenyl)triazene] | 532.35 µg/mL | 707 µM | 219 µg/mL | 232.39 µg/mL and 232.393 µg/mL
CCCN(O)N=Nc1ccc(S(=O)(=O)Nc2nccs2)cc1 [ST-3, 3ـhydroxyـ3ـpropylـ1ـ(4ـ(Nـ(thiazolـ2ـyl)sulfamoyl)phenyl)triazene] | 662 µg/mL and 662.79 µg/mL | 586 µM | 252 µg/mL | 160.145 µg/mL
O=S(=O)(Nc1nccs1)c1ccc(N=NN(O)c2ccccc2)cc1 [ST-4, 3ـhydroxyـ3ـphenylـ1ـ(4ـ(Nـ(thiazolـ2ـyl)sulfamoyl)phenyl)triazene] | 565.88 µg/mL | 550 µM | 280.03 µg/mL | 
Cc1cccc(N(O)N=Nc2ccc(S(=O)(=O)Nc3nccs3)cc2)c1 [ST-5, 3ـhydroxyـ3ـ(3ـmethylphenyl)ـ1ـ(4ـ(Nـ(thiazolـ2ـyl)sulfamoyl)phenyl)triazene] | 472.08 µg/mL | 558 µM | 341 µg/mL | 92.075 µg/mL
C[C@H]1O[C@H](O[C@H]2[C@H](O)[C@@H](O)[C@@H](O[C@H]3[C@H](O)[C@@H](O)C(O)O[C@@H]3CO)O[C@@H]2CO)[C@H](O)[C@@H](O)[C@@H]1N[C@H]1C=C(CO)[C@@H](O)[C@H](O)[C@H]1O (some centres unmarked) [acarbose, reference compound] |  |  | 12.21 (acarbose) μg/mL | 
O=C1O[C@H]([C@@H](O)CO)C(O)=C1O [ascorbic acid, reference compound] | 29.12 (ascorbic acid) μg/mL |  |  | 69.13 (ascorbic acid) μg/mL
